Consider one molecule from ChEMBL document CHEMBL4406804, “Discovery of a Potent Steroidal Glucocorticoid Receptor Antagonist with Enhanced Selectivity against the Progesterone and Androgen Receptors (OP-3633)” (J Med Chem, 2019).

pIC50: −log10 of the molar value. In brackets after ≈: the same amount, converted by molar mass.

One data set concerns the target T1, Cytochrome P450 2C8 (Homo sapiens, UniProt P10632).
T1 sequence (P10632 whole entry): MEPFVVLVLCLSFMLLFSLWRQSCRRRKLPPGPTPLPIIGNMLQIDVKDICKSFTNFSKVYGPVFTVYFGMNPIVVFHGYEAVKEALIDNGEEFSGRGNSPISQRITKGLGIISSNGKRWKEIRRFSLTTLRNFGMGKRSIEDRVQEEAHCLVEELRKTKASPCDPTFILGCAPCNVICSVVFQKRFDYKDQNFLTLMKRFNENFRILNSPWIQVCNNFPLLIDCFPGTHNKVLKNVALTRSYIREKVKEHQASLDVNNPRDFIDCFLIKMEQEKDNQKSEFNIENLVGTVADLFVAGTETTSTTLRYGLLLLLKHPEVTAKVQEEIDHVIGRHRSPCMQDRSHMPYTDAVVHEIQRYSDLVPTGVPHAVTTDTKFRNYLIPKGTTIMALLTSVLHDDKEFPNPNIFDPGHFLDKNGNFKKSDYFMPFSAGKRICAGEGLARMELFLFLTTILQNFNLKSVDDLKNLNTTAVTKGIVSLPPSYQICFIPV
Description: Inhibition of CYP2C8 (unknown origin) using paclitaxel as substrate. The class given is ADME.

Data set [1] is described as follows: Volume of distribution at steady state in dog at 0.5 mg/kg, iv. The format is ADME, organism-based, Canis lupus familiaris. The settings on record: in vivo, read-out: Vdss.
The nature of data set [2]: Oral bioavailability in mini-pig at 5 mg/kg. The settings on record: in vivo. The class given is ADME, organism-based, Sus scrofa domesticus.
Data set [3] in a line: Solubility of compound in fasted state simulated intestinal fluid at pH 6.5. The format is physicochemical.
A short description of data set [4]: Toxicity in female rat assessed as effect on body weight at 250 mg/kg/day, po administered once daily via gavage for 14 days. The format is organism-based. The settings on record: in vivo, 336 h.
In another data set the target is T2, Androgen receptor (Homo sapiens, UniProt P10275).
T2 sequence (P10275 whole entry): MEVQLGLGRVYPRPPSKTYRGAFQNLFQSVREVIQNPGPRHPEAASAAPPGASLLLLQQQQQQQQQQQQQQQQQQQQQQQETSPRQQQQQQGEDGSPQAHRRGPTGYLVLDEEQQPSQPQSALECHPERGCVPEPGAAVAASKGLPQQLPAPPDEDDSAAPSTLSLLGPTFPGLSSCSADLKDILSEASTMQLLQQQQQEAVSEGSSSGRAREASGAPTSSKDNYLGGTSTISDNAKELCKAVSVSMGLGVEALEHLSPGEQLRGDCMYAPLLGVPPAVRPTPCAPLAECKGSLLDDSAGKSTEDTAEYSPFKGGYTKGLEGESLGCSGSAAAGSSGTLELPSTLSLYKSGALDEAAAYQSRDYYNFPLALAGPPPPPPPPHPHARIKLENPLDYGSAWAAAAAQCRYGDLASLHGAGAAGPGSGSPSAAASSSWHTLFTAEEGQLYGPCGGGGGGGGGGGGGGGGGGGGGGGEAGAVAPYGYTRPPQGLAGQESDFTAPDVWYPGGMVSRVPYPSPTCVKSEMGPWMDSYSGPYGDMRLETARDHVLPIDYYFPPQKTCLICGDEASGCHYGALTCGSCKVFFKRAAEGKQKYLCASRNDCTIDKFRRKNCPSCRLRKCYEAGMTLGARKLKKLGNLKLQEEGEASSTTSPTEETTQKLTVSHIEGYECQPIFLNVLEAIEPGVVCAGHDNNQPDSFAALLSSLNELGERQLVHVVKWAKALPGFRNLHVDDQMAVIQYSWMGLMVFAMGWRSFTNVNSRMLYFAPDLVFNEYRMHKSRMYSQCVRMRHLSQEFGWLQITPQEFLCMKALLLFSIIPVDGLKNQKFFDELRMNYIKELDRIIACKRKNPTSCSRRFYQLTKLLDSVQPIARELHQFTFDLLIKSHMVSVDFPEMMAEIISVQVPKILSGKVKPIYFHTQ
As to the kind of experiment: Antagonist activity at human androgen receptor in human LNCAP cells harboring firefly luciferase gene after 20 hrs by One-Glo luciferase reporter gene assay. The format is cell-based. In outline: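 Cell-based luciferase reporter assays for GR, AR and PR, run in agonist and antagonist modes. Potency and Emax are averages of at least two determinations, reported with SD.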
On the technique in general: In a reporter assay the amount or activity of a reporter protein is the signal.

Data set [5] deals with Mus musculus. Description: In vivo antagonist activity at glucocorticoid receptor in tumor of human HCC1806 cells xenografted in hsd:athymic Nude-Foxn1nu mouse assessed as reduction in cortisol-stimulated FKBP5 mRNA expression at 150 mg/kg, po administered as single dose via gavage and measured at 6 hrs post cortisol addition by qRT-PCR analysis (reference value: 2.3 to 4). The format is functional. In outline: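 HCC1806 TNBC xenograft tumors in mice. Cortisol 5 mg/kg given orally as a bolus to activate GR. The compound was given as a single oral gavage dose of 150 mg/kg, with vehicle controls. Tumors were collected 3 and 6 h after cortisol, and FKBP5 mRNA was measured by RT-qPCR relative to vehicle. n = 3 mice/group. One-way ANOVA with Dunnett's test versus vehicle.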

Data set [6] in a line: Oral bioavailability in dog at 5 mg/kg. The class given is ADME, organism-based, Canis lupus familiaris. The settings on record: in vivo.
For the next data set, the target named is Cytochrome P450 3A4 (Homo sapiens, UniProt P08684). As to the kind of experiment: Inhibition of CYP3A4 (unknown origin) using midazolam as substrate. The class given is ADME.
Chain of Cytochrome P450 3A4 (P08684 whole entry): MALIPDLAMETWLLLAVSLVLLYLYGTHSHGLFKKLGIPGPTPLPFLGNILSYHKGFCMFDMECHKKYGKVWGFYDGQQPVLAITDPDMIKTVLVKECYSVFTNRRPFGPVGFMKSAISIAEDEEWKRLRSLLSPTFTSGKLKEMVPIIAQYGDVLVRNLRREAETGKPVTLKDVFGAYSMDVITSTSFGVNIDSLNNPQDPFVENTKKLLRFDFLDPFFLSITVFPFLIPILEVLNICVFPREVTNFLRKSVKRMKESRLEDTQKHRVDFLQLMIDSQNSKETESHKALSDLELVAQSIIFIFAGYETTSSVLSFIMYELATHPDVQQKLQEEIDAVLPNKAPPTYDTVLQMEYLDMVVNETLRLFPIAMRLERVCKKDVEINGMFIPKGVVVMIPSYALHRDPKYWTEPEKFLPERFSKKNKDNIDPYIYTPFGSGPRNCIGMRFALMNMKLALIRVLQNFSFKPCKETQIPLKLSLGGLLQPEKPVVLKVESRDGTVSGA
Data set [7] is described as follows: Half-life in mini-pig at 0.5 mg/kg, iv. The class given is ADME, organism-based, Sus scrofa domesticus. The settings on record: in vivo.
The nature of data set [8]: Solubility of compound in PBS at pH 7.4. The class given is physicochemical.
Data set [9] deals with Mus musculus. Description: Unbound plasma concentration in hsd:athymic Nude-Foxn1nu mouse xenografted with human HCC1806 cells at 150 mg/kg, po administered as single dose via gavage and measured after 1 to 6 hrs […]. The settings on record: in vivo. The class given is ADME, organism-based. In outline:
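Mice bearing HCC1806 xenografts received a bolus oral dose of cortisol at 5 mg/kg to activate GR, plus a single oral gavage dose of the test agent at 150 mg/kg. An unbound plasma concentration-time profile was taken up to 6 h, with n = 3 mice per group.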
Background: A xenograft is tissue or cells of one species grown in another, often human tumour cells in immunodeficient mice.

Data set [10] in a line: Toxicity in female rat assessed as effect on ovarian weight at 250 mg/kg/day, po administered once daily via gavage for 14 days. The settings on record: in vivo, 336 h. The format is organism-based.

For orientation: pIC50 means the IC50 on a negative log10 scale, so that one unit is a factor of ten. A low value points to a high IC50. As a reminder, the bioavailability is the share of a dose that reaches the circulation, judged against a reference dose that is usually intravenous. Low values mean little systemic uptake, high ones much systemic uptake. The term solubility denotes the dissolved amount per volume that the medium holds. The low end stands for a poorly soluble substance, the high end for a readily soluble substance. A word on the half-life: it is the time needed for the level to fall by half in the phase considered. A lower half-life goes with rapid decline.

`CC#C[C@]1(O)CC[C@H]2[C@@H]3CCC4=CC(=O)CC[C@]4(C)[C@H]3[C@@H](c3ccc(N(C)C)cc3)C[C@@]21C`: the pIC50 against Cytochrome P450 2C8 is 5.10; against Androgen receptor, 6.04; against Cytochrome P450 3A4, under 5.00. The Vd in [1] was found to be 8.32 L/kg. For the same molecule, the bioavailability in [2] was found to be 35.9%; in data set [6] it was 67.6%. The solubility was 59.5 µM (≈ 26.5 µg/mL) in data set [3] and 20.6 µM (≈ 9.18 µg/mL) in data set [8]. Further, the Activity result in data set [4] and in data set [10] was “Non-Toxic” in each case. Besides, the “fold change (FC)” value with Mus musculus [5] came out at 2.3. The molecule also showed a half-life in [7] of 2.71 h. The “Cp(f)” value with Mus musculus [9] is given as 400 nM.
